In ChEMBL document CHEMBL3425494, “Design, synthesis, and antitumor evaluation of novel histone deacetylase inhibitors equipped with a phenylsulfonylfuroxan module as a nitric oxide donor” (J Med Chem, 2015):
Calls of active or inactive are those of the source. No cut-off for these calls is given here.

Legend:
[1] = system: HEL; assay: Cell cycle arrest in human HEL cells assessed as accumulation at S phase at 0.5 uM after 48 hrs by propidium iodide staining-based flow cytometric analysis (reference value: 46.88%); type: functional
[2] = Cytotoxicity against human ES2 cells assessed as growth inhibition after 48 hrs by MTT assay; type: functional, cell-based; settings: ES-2, 48 h
[3] = system: HEL; assay: animal or person; type: functional, Homo sapiens; settings: Mus musculus, po, read-out: TGI
[4] = Cytotoxicity against human 3AO cells assessed as growth inhibition after 48 hrs by MTT assay; type: functional, cell-based
[5] = system: HeLa; assay: Cytotoxicity against human HeLa cells assessed as growth inhibition after 48 hrs by MTT assay; type: functional, cell-based
[6] = target: Histone deacetylase 3 (Homo sapiens, UniProt O15379); assay: Inhibition of full length human recombinant HDAC3 expressed in baculovirus infected insect S9 cells using Ac-Leu-GlyLys(Ac)-AMC as substrate after 30 mins by fluorescence assay
Chain of Histone deacetylase 3 (O15379 whole entry): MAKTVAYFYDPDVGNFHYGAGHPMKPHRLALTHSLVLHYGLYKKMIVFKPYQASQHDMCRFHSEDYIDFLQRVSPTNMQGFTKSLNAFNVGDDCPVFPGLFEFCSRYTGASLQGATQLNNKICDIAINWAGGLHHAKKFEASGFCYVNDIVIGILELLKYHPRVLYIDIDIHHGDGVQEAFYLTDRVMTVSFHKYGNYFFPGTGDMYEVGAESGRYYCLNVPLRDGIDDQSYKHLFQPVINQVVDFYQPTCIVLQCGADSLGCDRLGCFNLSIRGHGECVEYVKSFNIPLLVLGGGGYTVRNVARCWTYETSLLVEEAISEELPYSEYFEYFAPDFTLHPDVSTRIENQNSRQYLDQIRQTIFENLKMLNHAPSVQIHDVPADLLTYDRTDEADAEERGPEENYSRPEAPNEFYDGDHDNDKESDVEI

[7] = target: Histone deacetylase 4 (Homo sapiens, UniProt P56524); assay: Inhibition of human recombinant HDAC4 expressed in baculovirus infected insect S9 cells using Ac-Leu-GlyLys(Tfa)-AMC as substrate after 30 mins by fluorescence assay
Chain of Histone deacetylase 4 (P56524 whole entry): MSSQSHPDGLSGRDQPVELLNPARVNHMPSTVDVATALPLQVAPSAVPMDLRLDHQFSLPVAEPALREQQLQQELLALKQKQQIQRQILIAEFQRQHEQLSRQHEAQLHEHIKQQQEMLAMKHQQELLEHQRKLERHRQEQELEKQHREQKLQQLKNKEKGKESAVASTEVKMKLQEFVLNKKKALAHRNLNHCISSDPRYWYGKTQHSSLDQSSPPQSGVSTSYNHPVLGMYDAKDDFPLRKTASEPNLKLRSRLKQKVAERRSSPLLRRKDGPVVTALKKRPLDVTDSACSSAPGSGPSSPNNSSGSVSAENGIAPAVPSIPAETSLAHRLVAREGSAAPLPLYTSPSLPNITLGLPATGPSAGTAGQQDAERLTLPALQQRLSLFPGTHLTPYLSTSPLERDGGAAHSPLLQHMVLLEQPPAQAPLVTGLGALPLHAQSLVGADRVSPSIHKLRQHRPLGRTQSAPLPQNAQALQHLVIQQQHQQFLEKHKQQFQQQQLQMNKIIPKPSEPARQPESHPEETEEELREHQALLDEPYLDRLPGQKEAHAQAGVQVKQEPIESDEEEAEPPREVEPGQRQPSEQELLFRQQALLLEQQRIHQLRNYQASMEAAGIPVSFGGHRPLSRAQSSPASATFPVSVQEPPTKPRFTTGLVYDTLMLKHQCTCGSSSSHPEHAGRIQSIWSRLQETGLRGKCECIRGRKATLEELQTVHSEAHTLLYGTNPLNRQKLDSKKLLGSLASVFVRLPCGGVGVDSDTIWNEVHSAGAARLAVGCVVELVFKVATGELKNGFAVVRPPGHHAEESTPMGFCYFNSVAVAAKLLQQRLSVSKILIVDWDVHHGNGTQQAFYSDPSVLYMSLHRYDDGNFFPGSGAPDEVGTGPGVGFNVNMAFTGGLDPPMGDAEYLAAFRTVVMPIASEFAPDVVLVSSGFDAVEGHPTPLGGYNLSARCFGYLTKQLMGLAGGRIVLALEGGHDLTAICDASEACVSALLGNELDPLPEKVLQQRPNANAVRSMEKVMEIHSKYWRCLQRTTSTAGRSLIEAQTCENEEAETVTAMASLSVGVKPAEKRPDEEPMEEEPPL

[8] = system: HUVEC; assay: Cytotoxicity against HUVEC assessed as growth inhibition after 48 hrs by MTT assay; type: cell-based; settings: Homo sapiens
[9] = system: HEL; assay: Induction of apoptosis in human HEL cells after 24 hrs by 7-AAD-annexin-V/propidium iodide staining-based flow cytometric analysis; type: functional, cell-based
Summary of the method: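 HEL cells (1 × 10⁵/well) grown 24 h, then treated 24 h at 0.5, 1 or 2 µM in fresh medium; 0.1% DMSO control. Cells collected, washed with cold PBS, stained in binding buffer with 7-AAD and propidium iodide (PE-Annexin V kit) 15 min at 25 °C in the dark; apoptotic fraction by flow cytometry.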

[10] = system: HEL; assay: Cell cycle arrest in human HEL cells assessed as accumulation at G1 phase at 0.5 uM after 48 hrs by propidium iodide staining-based flow cytometric analysis (reference value: 47.87%); type: functional
[11] = system: Mus musculus; assay: Toxicity in BALB/c-nu mouse xenografted with human HEL cells assessed as effect on liver at 120 mg/kg/day, po administered for 21 days; type: organism-based; set-up: route oral; settings: in vivo, 504 h
Summary of the method: (§1)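 Nude mice bearing HEL xenografts dosed orally 120 mg/kg/day for 21 days, 6 per group, controls on PBS/DMSO vehicle. After treatment, mice sacrificed and dissected to examine internal organs.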

[12] = Cytotoxicity against human KG1 cells assessed as growth inhibition after 48 hrs by MTT assay; type: functional, cell-based; settings: KG-1, 48 h
[13] = system: HEL; assay: Antitumor activity against human HEL cells xenografted in BALB/c-nu mouse assessed as inhibition of tumor growth at 100 mg/kg/day, po administered for 21 days measured every 3 days during compound dosing relative to control; type: functional; settings: read-out: TGI
Summary of the method: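 HEL s.c. xenografts in male BALB/c-nu mice (6–8 weeks), randomized at ~100 mm³, 6 per group; daily oral dosing for 21 days versus PBS/DMSO vehicle group. […] Student's two-tailed t test, p < 0.05.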

[14] = target: Histone deacetylase 2 (Homo sapiens) (UniProt Q92769); settings: MV4-11, 12.5 to 200 nM
Chain of Histone deacetylase 2 (Homo sapiens) (Q92769 whole entry): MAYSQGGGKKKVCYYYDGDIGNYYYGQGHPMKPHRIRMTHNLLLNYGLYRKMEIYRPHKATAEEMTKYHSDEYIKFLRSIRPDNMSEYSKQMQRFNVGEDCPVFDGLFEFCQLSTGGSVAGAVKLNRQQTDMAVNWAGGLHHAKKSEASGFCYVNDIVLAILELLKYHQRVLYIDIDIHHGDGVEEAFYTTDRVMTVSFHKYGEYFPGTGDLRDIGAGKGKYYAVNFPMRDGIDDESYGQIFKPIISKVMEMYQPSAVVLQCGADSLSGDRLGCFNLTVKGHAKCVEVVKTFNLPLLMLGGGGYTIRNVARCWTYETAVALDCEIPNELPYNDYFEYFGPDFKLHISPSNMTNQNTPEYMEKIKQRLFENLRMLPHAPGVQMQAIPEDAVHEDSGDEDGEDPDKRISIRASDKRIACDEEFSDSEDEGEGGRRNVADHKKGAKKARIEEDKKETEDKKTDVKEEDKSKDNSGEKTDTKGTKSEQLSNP

[15] = target: T1, Protein deacetylase HDAC6 (Homo sapiens) (UniProt Q9UBN7); settings: MV4-11, 12.5 nM
T1 sequence (whole entry): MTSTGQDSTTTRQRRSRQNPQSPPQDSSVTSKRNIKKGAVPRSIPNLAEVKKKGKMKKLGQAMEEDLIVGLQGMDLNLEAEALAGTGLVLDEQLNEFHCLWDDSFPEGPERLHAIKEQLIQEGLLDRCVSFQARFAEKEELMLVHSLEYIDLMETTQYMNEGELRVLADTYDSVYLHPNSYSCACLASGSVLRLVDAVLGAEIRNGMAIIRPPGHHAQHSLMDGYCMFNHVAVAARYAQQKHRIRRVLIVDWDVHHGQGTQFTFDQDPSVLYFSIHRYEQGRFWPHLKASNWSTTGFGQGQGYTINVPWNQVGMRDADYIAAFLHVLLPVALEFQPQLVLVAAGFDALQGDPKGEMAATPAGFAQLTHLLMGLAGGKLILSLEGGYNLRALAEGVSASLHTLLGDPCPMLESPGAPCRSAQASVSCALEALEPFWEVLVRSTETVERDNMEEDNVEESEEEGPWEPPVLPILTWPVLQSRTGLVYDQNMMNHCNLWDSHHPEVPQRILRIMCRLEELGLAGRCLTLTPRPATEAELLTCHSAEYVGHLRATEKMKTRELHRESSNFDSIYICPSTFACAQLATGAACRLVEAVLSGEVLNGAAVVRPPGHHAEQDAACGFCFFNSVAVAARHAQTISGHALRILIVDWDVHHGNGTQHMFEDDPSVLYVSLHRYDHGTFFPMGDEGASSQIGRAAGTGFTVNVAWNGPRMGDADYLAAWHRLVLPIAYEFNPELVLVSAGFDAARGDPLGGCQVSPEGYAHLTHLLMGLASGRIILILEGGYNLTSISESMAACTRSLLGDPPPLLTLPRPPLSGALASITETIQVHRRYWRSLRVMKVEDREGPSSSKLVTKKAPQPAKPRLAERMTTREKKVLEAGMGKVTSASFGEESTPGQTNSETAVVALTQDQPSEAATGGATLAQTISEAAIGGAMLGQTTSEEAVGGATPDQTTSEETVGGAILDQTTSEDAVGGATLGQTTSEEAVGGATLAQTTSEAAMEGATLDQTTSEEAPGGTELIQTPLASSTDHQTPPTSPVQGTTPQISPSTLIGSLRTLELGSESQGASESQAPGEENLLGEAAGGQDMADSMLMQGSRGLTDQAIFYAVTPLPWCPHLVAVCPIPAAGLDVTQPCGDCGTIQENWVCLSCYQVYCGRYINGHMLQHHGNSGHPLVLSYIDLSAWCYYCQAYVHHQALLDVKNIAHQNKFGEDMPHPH

[16] = system: Mus musculus; assay: Toxicity in BALB/c-nu mouse xenografted with human HEL cells assessed as effect on spleen at 120 mg/kg/day, po administered for 21 days; type: organism-based; set-up: route oral; settings: in vivo, 504 h; summary of the method: as §1
[17] = Cytotoxicity against human HCT116 cells assessed as growth inhibition after 48 hrs by MTT assay; type: functional, cell-based; settings: HCT-116, 48 h
[18] = target: Histone deacetylase 2 (Homo sapiens) (UniProt Q92769); settings: HEL, 1 to 10 uM

## O=C(CCCCCOc1no[n+]([O-])c1S(=O)(=O)c1ccccc1)NO
[1]
  Activity: 9.31%
[2]
  IC50: 1390 nM
[3]
  inhibition in vivo at 120 mg/kg/day: 48%
[4]
  IC50: 5840 nM
[5]
  IC50: 1550 nM
[6]
  IC50: 532 nM
[7]
  IC50: 30 nM
[8]
  IC50: 27100 nM
[9]
  Activity: Dose-dependent effect
[10]
  Activity: 90.24%
[11]
  Activity: Non-toxic
[12]
  IC50: 1750 nM
[13]
  inhibition in vivo at 100 mg/kg/day: 38%
[14]
  inhibition: Active
[15]
  inhibition: Active
[16]
  Activity: Non-toxic
[17]
  IC50: 1510 nM
[18]
  inhibition: Active
